Experimental data: ChEMBL document CHEMBL2176949 (J Med Chem, 2012)

Key:
[1] = target: Neuronal acetylcholine receptor subunit alpha-7 (Homo sapiens, UniProt P36544); assay: Displacement of [3H]epibatidine from human alpha7 nAChR expressed in human HEK/RIC3 cells; type: cell-based
Method in brief: (§1)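 Binding to membranes from the cell lines: homogenised in PBS pH 7.4, spun at 40000g for 20 min at 4 °C, then incubated 2 h on ice in PBS with competitor (0.001 nM to 100 μM) and radioligand. Filters washed in ice-cold PBS and counted by scintillation. IC50 from nonlinear regression; Ki by Cheng-Prusoff. Minimum of three assays, ± SEM.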

[2] = target: T1, Neuronal acetylcholine receptor; alpha3/beta4 (Homo sapiens, UniProt P30926+P32297); assay: Displacement of [3H]epibatidine from human alpha3beta4 nAChR expressed in human SH-SY5Y cells; type: cell-based; method in brief: as §1
[3] = target: T2, Neuronal acetylcholine receptor; alpha4/beta2 (Homo sapiens, UniProt P17787+P43681); assay: Displacement of [3H]nicotine from human alpha4beta2 nAChR expressed in human SH-EP1 cells; type: cell-based; method in brief: as §1
[4] = target: T2, Neuronal acetylcholine receptor; alpha4/beta2; assay: Agonist activity at human alpha4beta2 nAChR low sensitivity form expressed in human SH-EP1 cells assessed as increase in calcium flux by FLIPR; type: functional, cell-based
[5] = target: T1, Neuronal acetylcholine receptor; alpha3/beta4; assay: Agonist activity at human alpha3beta4 nAChR expressed in human SH-SY5Y cells assessed as increase in calcium flux by FLIPR; type: functional, cell-based
[6] = target: T2, Neuronal acetylcholine receptor; alpha4/beta2; assay: Agonist activity at human alpha4beta2 nAChR low sensitivity form expressed in human SH-EP1 cells assessed as increase in calcium flux by FLIPR relative to 10 uM nicotine; type: functional, cell-based
[7] = target: T2, Neuronal acetylcholine receptor; alpha4/beta2; assay: Agonist activity at human alpha4beta2 nAChR high sensitivity form expressed in human SH-EP1 cells assessed as increase in calcium flux by FLIPR relative to 10 uM nicotine; type: functional, cell-based
[8] = target: T1, Neuronal acetylcholine receptor; alpha3/beta4; assay: Agonist activity at human alpha3beta4 nAChR expressed in human SH-SY5Y cells assessed as increase in calcium flux by FLIPR relative to 10 uM nicotine; type: functional, cell-based
[9] = target: T2, Neuronal acetylcholine receptor; alpha4/beta2; assay: Agonist activity at human alpha4beta2 nAChR high sensitivity form expressed in human SH-EP1 cells assessed as increase in calcium flux by FLIPR; type: functional, cell-based

Chain of Neuronal acetylcholine receptor subunit alpha-7 (P36544 whole entry): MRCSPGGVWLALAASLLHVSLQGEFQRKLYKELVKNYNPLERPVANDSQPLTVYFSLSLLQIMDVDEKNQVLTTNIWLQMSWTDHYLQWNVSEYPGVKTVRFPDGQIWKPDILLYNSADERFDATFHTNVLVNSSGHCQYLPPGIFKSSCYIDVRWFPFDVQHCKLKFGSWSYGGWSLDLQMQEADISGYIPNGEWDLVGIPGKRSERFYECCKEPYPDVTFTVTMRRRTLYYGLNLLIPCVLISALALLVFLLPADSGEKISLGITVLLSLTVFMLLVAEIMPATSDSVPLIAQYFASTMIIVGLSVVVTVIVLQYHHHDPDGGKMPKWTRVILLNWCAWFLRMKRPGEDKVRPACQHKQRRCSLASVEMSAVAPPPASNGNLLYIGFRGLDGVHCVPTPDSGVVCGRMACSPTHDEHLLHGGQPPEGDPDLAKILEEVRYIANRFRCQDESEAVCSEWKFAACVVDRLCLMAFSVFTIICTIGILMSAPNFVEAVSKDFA
T2 sequence (P17787 whole entry): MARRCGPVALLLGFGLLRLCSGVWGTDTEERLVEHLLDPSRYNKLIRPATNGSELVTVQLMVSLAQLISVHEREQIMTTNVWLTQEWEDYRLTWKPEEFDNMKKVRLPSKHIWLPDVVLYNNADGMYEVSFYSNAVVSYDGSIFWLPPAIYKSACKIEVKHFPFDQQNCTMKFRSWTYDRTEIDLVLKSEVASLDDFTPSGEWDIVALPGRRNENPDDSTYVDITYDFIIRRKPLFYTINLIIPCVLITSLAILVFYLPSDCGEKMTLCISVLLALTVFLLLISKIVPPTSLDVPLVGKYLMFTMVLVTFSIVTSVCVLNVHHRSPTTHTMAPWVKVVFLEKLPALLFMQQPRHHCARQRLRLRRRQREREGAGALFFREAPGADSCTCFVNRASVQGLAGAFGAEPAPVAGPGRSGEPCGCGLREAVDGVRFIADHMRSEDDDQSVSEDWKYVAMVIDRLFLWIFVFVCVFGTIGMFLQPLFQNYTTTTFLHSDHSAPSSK
T2 sequence (P43681 whole entry): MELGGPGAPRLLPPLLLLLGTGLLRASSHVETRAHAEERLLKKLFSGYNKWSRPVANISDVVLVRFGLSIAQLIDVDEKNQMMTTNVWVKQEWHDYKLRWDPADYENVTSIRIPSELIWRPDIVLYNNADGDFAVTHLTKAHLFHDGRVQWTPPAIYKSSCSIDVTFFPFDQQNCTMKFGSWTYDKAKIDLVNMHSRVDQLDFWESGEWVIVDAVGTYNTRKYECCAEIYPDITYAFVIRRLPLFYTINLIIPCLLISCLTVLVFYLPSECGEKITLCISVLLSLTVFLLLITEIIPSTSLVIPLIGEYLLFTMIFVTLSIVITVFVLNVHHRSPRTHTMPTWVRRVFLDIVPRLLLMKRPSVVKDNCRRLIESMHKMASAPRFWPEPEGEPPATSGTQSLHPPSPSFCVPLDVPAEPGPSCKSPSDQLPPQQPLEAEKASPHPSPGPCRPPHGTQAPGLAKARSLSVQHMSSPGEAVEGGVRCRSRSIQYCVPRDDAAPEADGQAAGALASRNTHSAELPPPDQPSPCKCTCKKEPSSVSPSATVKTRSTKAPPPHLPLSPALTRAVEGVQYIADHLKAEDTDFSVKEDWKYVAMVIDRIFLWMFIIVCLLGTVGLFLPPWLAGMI
T1 sequence (P30926 whole entry): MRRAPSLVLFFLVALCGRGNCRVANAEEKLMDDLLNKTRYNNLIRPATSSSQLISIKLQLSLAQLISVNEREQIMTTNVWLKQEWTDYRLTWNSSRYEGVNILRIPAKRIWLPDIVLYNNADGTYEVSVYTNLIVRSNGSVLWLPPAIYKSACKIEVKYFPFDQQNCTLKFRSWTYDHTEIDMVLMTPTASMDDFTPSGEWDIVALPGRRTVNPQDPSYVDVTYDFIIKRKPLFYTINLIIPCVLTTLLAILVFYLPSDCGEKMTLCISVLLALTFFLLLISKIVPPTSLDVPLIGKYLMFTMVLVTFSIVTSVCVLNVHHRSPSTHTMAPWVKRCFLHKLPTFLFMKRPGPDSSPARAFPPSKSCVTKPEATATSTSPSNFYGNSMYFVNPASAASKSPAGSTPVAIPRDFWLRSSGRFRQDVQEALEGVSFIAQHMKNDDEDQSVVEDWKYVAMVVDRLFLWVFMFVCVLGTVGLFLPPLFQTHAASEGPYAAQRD
T1 sequence (P32297 whole entry): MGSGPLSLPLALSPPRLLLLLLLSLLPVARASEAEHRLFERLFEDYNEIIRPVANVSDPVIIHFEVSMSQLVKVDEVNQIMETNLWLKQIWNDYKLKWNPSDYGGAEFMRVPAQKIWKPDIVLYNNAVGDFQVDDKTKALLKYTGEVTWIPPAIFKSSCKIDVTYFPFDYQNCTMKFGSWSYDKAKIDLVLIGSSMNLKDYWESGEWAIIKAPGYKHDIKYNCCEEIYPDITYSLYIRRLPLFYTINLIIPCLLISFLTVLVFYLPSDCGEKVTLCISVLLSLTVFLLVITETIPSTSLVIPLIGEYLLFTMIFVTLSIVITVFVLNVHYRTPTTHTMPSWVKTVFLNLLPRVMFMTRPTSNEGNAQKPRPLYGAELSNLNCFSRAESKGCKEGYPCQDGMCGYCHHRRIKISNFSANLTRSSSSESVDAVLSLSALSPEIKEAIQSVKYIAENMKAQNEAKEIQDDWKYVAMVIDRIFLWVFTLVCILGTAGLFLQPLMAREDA

SMILES | Ki [1] | Ki [2] | Ki [3] | EC50 [4] | EC50 [5] | %max [6] | %max [7] | %max [8] | EC50 [9]
CN1CC2C=C(c3cncc(C#N)c3)CC(C2)C1 (stereo not given) | > 10000 nM | 4500 nM | 24 nM |  |  |  |  |  | 
N#Cc1cncc(C2=C[C@H]3CNC[C@@H](C2)C3)c1 | 73 nM | 15 nM | 0.3 nM | 4190 nM | 355 nM | 88% | 95% | 136% | 256 nM
C1=C(c2cccnc2)CC2CNCC1C2 (racemic) | 4 nM | 12 nM | 0.2 nM |  |  |  |  |  | 
CN1CC2C=C(c3cncc(OCc4ccccc4)c3)CC(C2)C1 (stereo not given) | 4540 nM | 711 nM | 1.7 nM |  |  |  |  |  | 
COc1cc(C2=CC3CNCC(C2)C3)cnc1Cl (stereo not given) | 111 nM | 7 nM | 0.4 nM |  |  |  |  |  | 
Fc1ccc(Oc2cncc(C3=CC4CNCC(C3)C4)c2)cc1 (stereo not given) | 7.2 nM | 31 nM | 0.6 nM |  |  |  |  |  | 
CN1CC2C=C(c3ccc(F)nc3)CC(C2)C1 (stereo not given) | 1300 nM | 1300 nM | 18 nM | > 10000 nM | > 10000 nM | 9.4% | 22% | 25% | > 10000 nM
COc1ccccc1Oc1cncc(C2=CC3CNCC(C2)C3)c1 (stereo not given) | 30 nM | 56 nM | 1 nM |  |  |  |  |  | 
COc1cc(C2=CC3CC(C2)CN(C)C3)cnc1Cl (stereo not given) | 7570 nM | 1430 nM | 4.4 nM |  |  |  |  |  | 
C1=C(c2ccncc2)CC2CNCC1C2 (stereo not given) | > 10000 nM | 459 nM | 56 nM |  |  |  |  |  | 
Cc1ccc(C2=CC3CNCC(C2)C3)cn1 (stereo not given) | 80 nM | 25 nM | 0.3 nM | 79 nM | 93 nM | 112% | 107% | 149% | 75 nM
COc1cncc(C2=CC3CC(C2)CN(C)C3)c1 (stereo not given) | 605 nM | 596 nM | 0.6 nM | 5130 nM | 3640 nM | 15% | 19% | 27% | 2660 nM
N#Cc1cncc(C2=CC3CNCC(C2)C3)c1 (stereo not given) | 160 nM | 47 nM | 0.6 nM |  |  |  |  |  | 
Fc1ccc(C2=CC3CNCC(C2)C3)cn1 (stereo not given) | 20 nM | 28 nM | 0.4 nM | 85 nM | 99 nM | 136% | 104% | 140% | 85 nM
COc1ccc(Oc2cncc(C3=CC4CNCC(C3)C4)c2)cc1 (stereo not given) | 23 nM | 27 nM | 1.4 nM |  |  |  |  |  | 
Fc1cncc(C2=C[C@H]3CNC[C@@H](C2)C3)c1 | 3.3 nM | 8.3 nM | 0.2 nM | 50 nM | 155 nM | 119% | 100% | 140% | 29 nM
FC(F)(F)c1cncc(C2=CC3CNCC(C2)C3)c1 (stereo not given) | 641 nM | 79 nM | 0.7 nM |  |  |  |  |  | 
Clc1ccc(C2=CC3CNCC(C2)C3)cn1 (stereo not given) | 39 nM | 6.2 nM | 0.4 nM | 35 nM | 16 nM | 152% | 98% | 141% | 54 nM
COc1cccc(Oc2cncc(C3=CC4CNCC(C3)C4)c2)c1 (stereo not given) | 13 nM | 15 nM | 0.9 nM |  |  |  |  |  | 
Clc1cccc(Oc2cncc(C3=CC4CNCC(C3)C4)c2)c1 (stereo not given) | 13 nM | 22 nM | 1 nM |  |  |  |  |  | 
Clc1ccncc1C1=CC2CNCC(C1)C2 (stereo not given) | 33 nM | 128 nM | 3 nM | > 10000 nM | 377 nM | 12.8% | 46% | 105% | 2000 nM
COc1cncc(C2=CC3CNCC(C2)C3)c1 (stereo not given) | 4.6 nM | 14.3 nM | 0.3 nM | 53 nM | 105 nM | 100% | 72% | 145% | 49 nM
CN1CC2C=C(c3cnccc3C#N)CC(C2)C1 (stereo not given) | 4850 nM |  | 3420 nM |  |  |  |  |  | 

SMILES | Ki [1] | Ki [2] | Ki [3] | EC50 [4] | EC50 [5] | %max [6] | %max [7] | %max [8] | EC50 [9]
c1cncc(N2CC3CNCC(C3)C2)c1 | 1.6 nM | 6.6 nM | 0.1 nM |  |  |  |  |  | 
COc1ccc(C2=CC3CC(C2)CN(C)C3)cn1 (stereo not given) | > 10000 nM | > 10000 nM | 797 nM | > 10000 nM | 1890 nM | 20% | 91% | 61% | 3460 nM
Clc1ccccc1Oc1cncc(C2=CC3CNCC(C2)C3)c1 (stereo not given) | 39 nM | 26 nM | 0.9 nM |  |  |  |  |  | 
C1=C(c2cnccn2)CC2CNCC1C2 (stereo not given) | 281 nM | 828 nM | 1.1 nM |  |  |  |  |  | 
Clc1ccc(C2=CC3CNCC(C2)C3)nn1 (stereo not given) | 77 nM | 73 nM | 0.4 nM | 595 nM | 149 nM | 160% | 118% | 135% | 80 nM
CN1CC2C=C(c3cncc(Cl)c3)CC(C2)C1 (stereo not given) | 8010 nM | 1830 nM | 9.6 nM |  |  |  |  |  | 
C1=C(c2ccc3nccnc3c2)CC2CNCC1C2 (stereo not given) | > 10000 nM | 5740 nM | 85 nM |  |  |  |  |  | 
CN1CC2C=C(c3ccc(Cl)nc3)CC(C2)C1 (stereo not given) | 6530 nM | 986 nM | 22 nM |  |  |  |  |  | 
Fc1cncc(C2=CC3CNCC(C2)C3)c1 (stereo not given) | 3.6 nM | 39 nM | 0.3 nM |  |  |  |  |  | 
C1=C(c2ccc(-c3ccccc3)nc2)CC2CNCC1C2 (stereo not given) | 590 nM | 507 nM | 105 nM | 9660 nM | 10900 nM | 18% | 19% | 17% | > 10000 nM
Clc1ccc(Oc2cncc(C3=CC4CNCC(C3)C4)c2)cc1 (stereo not given) | 23 nM | 40 nM | 1.9 nM |  |  |  |  |  | 
CN1CC2C=C(c3cncc(Oc4ccccc4)c3)CC(C2)C1 (stereo not given) | 17 nM | 8.2 nM | 1.3 nM | > 10000 nM | 100 nM | 9.5% | 42% | 103% | 183 nM
COc1ccc(C2=CC3CNCC(C2)C3)cn1 (stereo not given) | 1850 nM | 328 nM | 0.4 nM |  |  |  |  |  | 
CNCC/C=C/c1cccnc1 [RIVANICLINE] | 8000 nM | 5400 nM | 26 nM |  |  |  |  |  | 
CN1CC2C=C(c3cncc(F)c3)CC(C2)C1 (stereo not given) | 1010 nM | 1640 nM | 13 nM |  |  |  |  |  | 
Fc1cncc(C2=C[C@@H]3CNC[C@H](C2)C3)c1 | 1.6 nM | 5.4 nM | 0.2 nM | 36 nM | 111 nM | 120% | 112% | 153% | 34 nM
C1=C(c2cncc(OCc3ccccc3)c2)CC2CNCC1C2 (stereo not given) | 43.9 nM | 44 nM | 0.7 nM |  |  |  |  |  | 
CN1CC2C=C(c3cnccc3Cl)CC(C2)C1 (stereo not given) | 1420 nM | 7230 nM | 1160 nM |  |  |  |  |  | 
C1=C(c2cncc(-c3ccccc3)c2)CC2CNCC1C2 (stereo not given) | 3220 nM | 17 nM | 0.8 nM | > 10000 nM | 181 nM | 5.3% | 33% | 61% | 85 nM
C1=C(c2cncnc2)CC2CNCC1C2 (stereo not given) | 19 nM | 58 nM | 0.2 nM | 162 nM | 198 nM | 145% | 116% | 147% | 240 nM
N#Cc1ccncc1C1=CC2CNCC(C1)C2 (stereo not given) | 330 nM | 103 nM | 2.8 nM | > 10000 nM | 166 nM | 27% | 55% | 130% | 3250 nM
Clc1cncc(C2=CC3CNCC(C2)C3)c1 (stereo not given) | 15 nM | 40 nM | 0.4 nM |  |  |  |  |  | 
N#Cc1cncc(C2=C[C@@H]3CNC[C@H](C2)C3)c1 | 79 nM | 17 nM | 0.3 nM | 343 nM | 447 nM | 89% | 92% | 144% | 107 nM
